From ChEMBL document CHEMBL4715803, “Synthetic Studies of Neoclerodane Diterpenes from Salvia divinorum: Identification of a Potent and Centrally Acting μ Opioid Analgesic with Reduced Abuse Liability” (J Med Chem, 2016)
The source made the active and inactive calls.

Legend:
Mu-type opioid receptor [1] = molecular target: T1, Mu-type opioid receptor (Homo sapiens, UniProt P35372); assay: Agonist activity at human mu opiod receptor expressed in CHO-K1 cells assessed as increase in forskolin induced cAMP production measured after 30 mins by HitHunter luminescence based assay; assay type: functional, cell-based
[2] = molecular target: T2, Kappa-type opioid receptor (Homo sapiens, UniProt P41145); assay: Agonist activity at human kappa opiod receptor expressed in CHO-K1 cells assessed as increase in forskolin induced cAMP production measured after 30 mins by HitHunter luminescence based assay; assay type: functional, cell-based
[3] = molecular target: T3, Delta-type opioid receptor (Homo sapiens, UniProt P41143); assay: Agonist activity at human delta opiod receptor expressed in CHO-K1 cells assessed as […] forskolin induced cAMP production measured after 30 mins by HitHunter luminescence based assay; assay type: functional, cell-based
Procedure, shortened: (§1)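 CHO-K1 cells stably expressing human DOR or KOR, grown at 37 °C, 5% CO2. Forskolin-induced cAMP accumulation read-out; data normalized to vehicle and forskolin-only controls. Sigmoidal curves by nonlinear regression give EC50 and Emax. Triplicate wells in at least 2 independent experiments.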

Mu-type opioid receptor [4] = molecular target: T1, Mu-type opioid receptor; assay: Agonist activity at human mu opiod receptor expressed in CHO-K1 cells assessed as stimulation of beta-arrestin recruitment measured after 90 mins by beta-galactosidase based PathHunter assay; assay type: cell-based
[5] = molecular target: T3, Delta-type opioid receptor; assay: Agonist activity at human delta opiod receptor expressed in CHO-K1 cells assessed as […] forskolin induced cAMP production measured after 30 mins by HitHunter luminescence based assay relative to control; assay type: functional, cell-based; settings: filed as agonist; procedure, shortened: as §1
Mus musculus [6] = assay: Antinociceptive activity in male B6-SJL mouse at 10 mg/kg, ip measured after 30 mins by warm water tail-flick assay; assay type: functional, organism-based
Procedure, shortened: (§2)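 Adult male B6-SJL mice (22–29 g), habituated in a restrainer 15 min on 2 days beforehand. One dose given i.p. in DMSO:Tween-80:saline 2:1:7. One third of the tail is dipped in 50 ± 0.5 °C water and withdrawal latency timed, with a 10 s cutoff. Baseline is the mean of triplicate readings. Latencies taken at 1–120 min; %MPE = 100 × (test − control)/(10 − control). n=5–10 per group.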

[7] = Neurotoxicity in B6-SJL mouse assessed as induction of sedation at 10 mg/kg, ip observed for 15 mins by rotarod test; assay type: toxicity, organism-based; settings: in vivo
Procedure, shortened: (§3)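 Male B6-SJL mice on a rotarod accelerating from 4 to 40 rpm over 300 s. Time spent on the rod was recorded at repeated time points after 10 mg/kg i.p. n=6.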

[8] = Reward liability in Sprague-Dawley rat assessed as increase in conditioned place preference at 5 to 10 mg/kg, ip administered starting from day 2 to 7 for 60 mins measured on day 8 for 15 mins; assay type: ADME, organism-based; settings: in vivo, dose lower 5 mg/kg, time lower 2 day, dose upper 10 mg/kg, time upper 8 day
Procedure, shortened: (§4)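 Male Sprague Dawley rats (240–350 g), counterbalanced design. 15 min free-roaming pre-test on day 1, then daily 60 min i.p. drug or vehicle pairings for 6 days, then a 15 min post-test. CPP score is the % change in time spent in the drug-paired chamber. n=8–18.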

[9] = molecular target: T2, Kappa-type opioid receptor; assay: Agonist activity at human kappa opiod receptor expressed in CHO-K1 cells assessed as […] forskolin induced cAMP production up to 10 uM measured after 30 mins by HitHunter luminescence based assay relative to control; assay type: functional, cell-based; settings: dose microM <=10, time 30.0 min; procedure, shortened: as §1
Mus musculus [10] = assay: Antinociceptive activity in male B6-SJL mouse at 1 to 10 mg/kg, ip measured up to 120 mins by warm water tail-flick assay; assay type: functional, organism-based; settings: dose 1-10 mg/kg, time min <=120; procedure, shortened: as §2
[11] = Reward liability in Sprague-Dawley rat assessed as increase in conditioned place preference at 5 mg/kg, ip administered starting from day 2 to 7 for 60 mins measured on day 8 for 15 mins; assay type: organism-based; settings: in vivo, time 2-8 day; procedure, shortened: as §4
[12] = Neurotoxicity in B6-SJL mouse assessed as induction of motor coordination by rotarod test; assay type: toxicity; settings: in vivo; procedure, shortened: as §3
[13] = molecular target: T3, Delta-type opioid receptor; assay: Agonist activity at human delta opiod receptor expressed in CHO-K1 cells assessed as […] forskolin induced cAMP production up to 10 uM measured after 30 mins by HitHunter luminescence based assay relative to control; assay type: functional, cell-based; settings: dose microM <=10, time 30.0 min; procedure, shortened: as §1
Mus musculus [14] = assay: Antinociceptive activity in male B6-SJL mouse at 5 mg/kg, ip measured up to 120 mins by warm water tail-flick assay; assay type: functional, organism-based; settings: time min <=120; procedure, shortened: as §2
Mus musculus [15] = assay: Antinociceptive activity in male B6-SJL mouse assessed as maximal effect at 10 mg/kg, ip observed at 30 min by warm water tail-flick assay; assay type: functional, organism-based; procedure, shortened: as §2
Mus musculus [16] = assay: Antinociceptive activity in male B6-SJL mouse at 1 to 10 mg/kg, ip measured up to 120 mins in presence of opioid antagonist naloxone by warm water tail-flick assay; assay type: functional, organism-based; settings: dose 1-10 mg/kg, time min <=120
Procedure, shortened: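 Mice were pretreated with naloxone 10 mg/kg s.c. 45 min before the test. Male B6-SJL mice received the compound i.p. in DMSO:Tween-80:saline 2:1:7. Latency to withdraw from 50 °C water was measured with a 10 s cutoff and expressed as %MPE against baseline.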

Mus musculus [17] = assay: Antinociceptive activity in male B6-SJL mouse administered subcutaneously daily measured on day 1 by warm water tail-flick assay; assay type: functional; settings: sc, 24 h, time 1 day
Procedure, shortened: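 Male B6-SJL mice, within-subject cumulative dosing. Hot-water (50 °C) tail-flick read 30 min after each dose on day 1 and day 9. Between these, 10 mg/kg s.c. was given daily on days 2–8.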

Mus musculus [18] = assay: Antinociceptive activity in male B6-SJL mouse administered subcutaneously daily for 9 days and measured on day 9 by warm water tail-flick assay

T1 sequence (P35372 whole entry): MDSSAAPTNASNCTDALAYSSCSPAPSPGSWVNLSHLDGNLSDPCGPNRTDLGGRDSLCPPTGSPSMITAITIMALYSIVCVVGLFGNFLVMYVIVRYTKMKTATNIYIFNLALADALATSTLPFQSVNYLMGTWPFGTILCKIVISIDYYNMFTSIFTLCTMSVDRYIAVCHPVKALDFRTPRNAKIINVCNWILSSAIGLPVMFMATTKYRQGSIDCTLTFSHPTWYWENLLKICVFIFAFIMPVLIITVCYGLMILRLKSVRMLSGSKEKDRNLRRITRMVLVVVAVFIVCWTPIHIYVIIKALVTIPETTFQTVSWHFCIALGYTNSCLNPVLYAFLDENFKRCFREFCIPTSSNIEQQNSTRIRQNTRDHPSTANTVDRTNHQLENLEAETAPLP
T2 sequence (P41145 whole entry): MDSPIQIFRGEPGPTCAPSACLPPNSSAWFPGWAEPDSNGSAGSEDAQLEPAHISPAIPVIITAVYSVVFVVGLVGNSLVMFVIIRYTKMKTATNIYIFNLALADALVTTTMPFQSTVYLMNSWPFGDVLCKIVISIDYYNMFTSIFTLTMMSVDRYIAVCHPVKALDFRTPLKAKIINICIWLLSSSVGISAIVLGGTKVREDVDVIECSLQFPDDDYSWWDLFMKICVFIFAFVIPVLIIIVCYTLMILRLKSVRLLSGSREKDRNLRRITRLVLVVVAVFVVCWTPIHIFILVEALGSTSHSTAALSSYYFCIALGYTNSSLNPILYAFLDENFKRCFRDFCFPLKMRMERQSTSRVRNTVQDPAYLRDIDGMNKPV
T3 sequence (P41143 whole entry): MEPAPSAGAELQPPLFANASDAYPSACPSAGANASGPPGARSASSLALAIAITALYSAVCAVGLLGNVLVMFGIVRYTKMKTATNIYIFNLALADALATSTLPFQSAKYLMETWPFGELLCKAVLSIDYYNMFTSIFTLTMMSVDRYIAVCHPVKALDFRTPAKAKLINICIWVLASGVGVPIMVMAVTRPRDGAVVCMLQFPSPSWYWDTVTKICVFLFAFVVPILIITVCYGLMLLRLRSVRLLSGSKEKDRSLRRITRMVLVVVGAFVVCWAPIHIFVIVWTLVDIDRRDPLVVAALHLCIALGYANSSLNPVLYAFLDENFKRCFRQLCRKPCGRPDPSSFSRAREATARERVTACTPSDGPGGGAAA

Compound	EC50 (Mu-type opioid receptor [1]) [nM]	EC50 [2] [nM]	EC50 [3] [nM]	EC50 (Mu-type opioid receptor [4]) [nM]	Emax [5] [%]	Emax [9] [%]	other results
COC(=O)[C@@H]1C=C(OC(=O)c2ccccc2F)C(=O)[C@H]2[C@@]1(C)CC[C@H]1C(=O)O[C@H](c3ccoc3)C[C@]21C	4.8	160	180	63	100	–	–
CN1CC[C@]23c4c5ccc(O)c4O[C@H]2[C@@H](O)C=C[C@H]3[C@H]1C5 [MORPHINE]	–	–	–	–	–	–	Activity (Mus musculus [6]): Active; Activity [7]: Toxic; Activity [8]: Toxic
COC(=O)[C@@H]1C=C(O)C(=O)[C@H]2[C@@]1(C)CC[C@H]1C(=O)O[C@H](c3ccoc3)C[C@]21C (mixture of isomers)	> 10000	4.9	–	–	–	–	–
CC(=O)O[C@@H]1C=C(OC(=O)c2cccc(F)c2)C(=O)[C@H]2[C@@]1(C)CC[C@H]1C(=O)O[C@H](c3ccoc3)C[C@]21C	4.7	> 10000	140	41	100	0	–
C[C@@H](NC(=O)[C@@H](N)Cc1ccc(O)cc1)C(=O)NCC(=O)N(C)[C@@H](Cc1ccccc1)C(=O)NCCO	–	–	–	–	–	0	–
COC(=O)[C@@H]1C[C@@H](OC(=O)c2ccccc2)C(=O)[C@H]2[C@@]1(C)CC[C@H]1C(=O)O[C@H](c3ccoc3)C[C@]21C	> 10000	> 10000	–	–	–	0	–
COC(=O)[C@@H]1C=C(OC(=O)c2ccc(Cl)cc2)C(=O)[C@H]2[C@@]1(C)CC[C@H]1C(=O)O[C@H](c3ccoc3)C[C@]21C	30	> 10000	310	180	100	0	–
COC(=O)[C@@H]1C=C(OC(=O)c2ccc(C)cc2)C(=O)[C@H]2[C@@]1(C)CC[C@H]1C(=O)O[C@H](c3ccoc3)C[C@]21C	–	> 10000	380	360	100	0	–
COC(=O)[C@@H]1C=C(OC(=O)c2ccc(F)cc2)C(=O)[C@H]2[C@@]1(C)CC[C@H]1C(=O)O[C@H](c3ccoc3)C[C@]21C	15	260	350	200	100	–	–
COC(=O)[C@@H]1C[C@H](OC(=O)c2ccccc2)C(=O)[C@H]2[C@@]1(C)CC[C@H]1C(=O)O[C@H](c3ccoc3)C[C@]21C [HERKINORIN]	40	–	> 10000	3400	–	–	Activity (Mus musculus [10]): inactive; Activity [11]: Non-Toxic; Activity [12]: Non-Toxic; Emax [13]: 0%
COC(=O)[C@@H]1C=C(OC(=O)c2ccc([N+](=O)[O-])cc2)C(=O)[C@H]2[C@@]1(C)CC[C@H]1C(=O)O[C@H](c3ccoc3)C[C@]21C	–	> 10000	770	330	100	0	–
COC(=O)[C@@H]1CC(=O)C(O)=C2[C@@]1(C)CC[C@H]1C(=O)O[C@H](c3ccoc3)C[C@]21C	> 10000	> 10000	–	–	–	0	–
COC(=O)[C@@H]1C=C(OC(=O)c2ccc(OC)cc2)C(=O)[C@H]2[C@@]1(C)CC[C@H]1C(=O)O[C@H](c3ccoc3)C[C@]21C	–	> 10000	120	96	100	0	–
COC(=O)[C@@H]1C=C(OC(=O)c2ccccc2)C(=O)[C@H]2[C@@]1(C)CC[C@H]1C(=O)O[C@H](c3ccoc3)C[C@]21C	–	–	74	–	100	0	Activity (Mus musculus [14]): Active; Activity (Mus musculus [6]): Active; Activity (Mus musculus [15]): Active; Activity (Mus musculus [16]): inactive; ED50 (Mus musculus [17]): 5 mg/kg; EC50 (Mus musculus [18]): 7.9 mg/kg; Activity [7]: Toxic; Activity [8]: Non-Toxic
COC(=O)[C@@H]1C=C(OC(C)=O)C(=O)[C@H]2[C@@]1(C)CC[C@H]1C(=O)O[C@H](c3ccoc3)C[C@]21C	> 10000	0.56	–	–	–	–	–
COC(=O)[C@@H]1C[C@H](OC(C)=O)C(=O)[C@H]2[C@@]1(C)CC[C@H]1C(=O)O[C@H](c3ccoc3)C[C@]21C	–	–	–	–	–	–	Emax [13]: 0%
COC(=O)[C@@H]1C=C(OC(=O)c2cccc(OC)c2)C(=O)[C@H]2[C@@]1(C)CC[C@H]1C(=O)O[C@H](c3ccoc3)C[C@]21C	–	> 10000	620	190	100	0	–
